# Calls of active or inactive are those of the source. The calls are words filed in the database; no cut-off is given here.
# Key:
# [1] = test system: HL-60; assay: Induction of cell cycle arrest in human HL60 cells assessed as accumulation at G1 phase at 10 uM after 24 hrs by propidium iodide staining based flow cytometry (reference value: 53 +/- 1.1%); type: functional
# [2] = test system: U-937; assay: Induction of cell cycle arrest in human U937 cells assessed as accumulation at S phase at 3 uM after 24 hrs by propidium iodide staining based flow cytometry (reference value: 18.6 +/- 0.3%); type: functional
# [3] = test system: U-937; assay: Induction of cell cycle arrest in human U937 cells assessed as accumulation at S phase at 1 uM after 48 hrs by propidium iodide staining based flow cytometry (reference value: 18.9 +/- 0.2%); type: functional
# [4] = test system: U-937; assay: Cytotoxicity against human U937 cells at 30 uM incubated for 24 hrs followed of 0.5 ug/mL TRAIL exposure for 24 hrs by MTT assay; type: functional, cell-based
# How it was run: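 U937 cells, MTT viability read-out. One arm received TRAIL at 0.5 µg/mL together with compound at 30 µM for 48 h. The other arm had compound for 24 h, then TRAIL for 24 h. Three independent experiments, each in triplicate.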
# [5] = test system: HL-60; assay: Induction of cell cycle arrest in human HL60 cells assessed as accumulation at G2/M phase at 3 uM after 24 hrs by propidium iodide staining based flow cytometry (reference value: 22.5 +/- 0.9%); type: functional
# [6] = molecular target: MAP kinase p38 (Homo sapiens) (UniProt O15264+Q15759+Q16539+P53778); assay: Increase in p38 MAPK phosphorylation in human HL60 cells at 10 to 30 uM after 2 to 6 hrs by Western blotting method; type: cell-based; conditions: HL-60
# How it was run: (§1)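 HL-60 cells were incubated for a time course. Extracts were immunoblotted with phospho-specific antibodies for ERK 1/2, JNK/SAPK and p38MAPK. Membranes were then stripped and reprobed for the total kinases as loading controls.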
# [7] = test system: U-937; assay: Induction of cell cycle arrest in human U937 cells assessed as accumulation at G1 phase at 10 uM after 12 hrs by propidium iodide staining based flow cytometry (reference value: 45.8 +/- 0.8%); type: functional
# [8] = test system: U-937; assay: Induction of cell cycle arrest in human U937 cells assessed as accumulation at G2/M phase at 10 uM after 12 hrs by propidium iodide staining based flow cytometry (reference value: 24.2 +/- 1.2%); type: functional
# [9] = test system: HL-60; assay: Induction of cell cycle arrest in human HL60 cells assessed as accumulation at S phase at 1 uM after 12 hrs by propidium iodide staining based flow cytometry (reference value: 14.7 +/- 0.3%); type: functional
# [10] = test system: U-937; assay: Induction of apoptosis in human U937 cells assessed as pro-caspase-9 cleavage by Western blotting method; type: functional, cell-based
# How it was run: (§2)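 U937 cells exposed to increasing concentrations of the flavonol and harvested at 24 h. Lysates were immunoblotted with antibodies that detect both the pro-caspases and their cleaved forms.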
# [11] = test system: MOLT-3; assay: Induction of apoptosis in human MOLT3 cells assessed as pro-caspase-6 cleavage by Western blotting method; type: functional, cell-based
# How it was run: (§3)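 Cells were exposed to a range of compound concentrations and harvested at 24 h. Lysates were immunoblotted for caspase proforms and cleaved forms, and for Bcl-2 family proteins.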
# [12] = test system: HL-60; assay: Induction of apoptosis in human HL60 cells assessed as pro-caspase-9 processing at 3 and 10 uM after 6 to 24 hrs by immunoblotting method; type: functional, cell-based
# How it was run: (§4)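 Kinetic and dose-response immunoblots. Cells were treated, harvested at the indicated times, and probed with antibodies that detect both procaspase-8/-9 and their cleaved fragments.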
# [13] = test system: U-937; assay: Induction of cell cycle arrest in human U937 cells assessed as accumulation at S phase at 10 uM after 24 hrs by propidium iodide staining based flow cytometry (reference value: 18.6 +/- 0.3%); type: functional
# [14] = test system: U-937; assay: Induction of apoptosis in human U937 cells assessed as pro-caspase-8 cleavage by Western blotting method; type: functional, cell-based; how it was run: as §2
# [15] = test system: U-937; assay: Induction of apoptosis in human U937 cells assessed as pro-caspase-7 cleavage by Western blotting method; type: functional, cell-based; how it was run: as §2
# [16] = test system: HL-60; assay: Induction of apoptosis in human HL60 cells assessed as DNA fragmentation at 30 uM after 24 hrs by ethidium bromide staining based agarose gel electrophoresis method; type: functional, cell-based
# How it was run: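 HL-60 cells were treated for 24 h. Genomic DNA was extracted, run on an agarose gel, stained with ethidium bromide and viewed under UV.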
# [17] = test system: HL-60; assay: Induction of cell cycle arrest in human HL60 cells assessed as accumulation at subG1 phase at 3 uM after 48 hrs by propidium iodide staining based flow cytometry (reference value: 3.7 +/- 0.1%); type: functional
# [18] = test system: HL-60; assay: Induction of apoptosis in human HL60 cells assessed as nuclear chromatin condensation at 30 uM after 24 hrs by Hoechst 33258 staining based fluorescence microscopy; type: functional, cell-based
# How it was run: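 HL-60 cells were treated at 30 µM for 24 h, stained with Hoechst 33258, and scored for chromatin condensation by fluorescence microscopy.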
# [19] = test system: U-937; assay: Induction of cell cycle arrest in human U937 cells assessed as accumulation at G1 phase at 1 uM after 24 hrs by propidium iodide staining based flow cytometry (reference value: 49.8 +/- 1.5%); type: functional
# [20] = test system: U-937; assay: Increase in TRAIL expression in human U937 cells at 10 30 uM after 24 hrs by immunoblotting method; type: functional, cell-based
# How it was run: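 HL-60 and U937 cells were treated with increasing concentrations for 24 h. Lysates were immunoblotted for TRAIL, DR4 and DR5.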
# [21] = test system: U-937; assay: Induction of apoptosis in human U937 cells assessed as pro-caspase-6 cleavage by Western blotting method; type: functional, cell-based; how it was run: as §3
# [22] = test system: HL-60; assay: Induction of cell cycle arrest in human HL60 cells assessed as accumulation at S phase at 1 uM after 24 hrs by propidium iodide staining based flow cytometry (reference value: 17.9 +/- 0.6%); type: functional
# [23] = molecular target: c-Jun N-terminal kinase, JNK (Homo sapiens) (UniProt P45983+P53779+P45984); assay: Increase in JNK/SAPK phosphorylation in human HL60 cells at 10 to 30 uM after 2 to 6 hrs by Western blotting method; type: cell-based; conditions: HL-60; how it was run: as §1
# [24] = test system: HL-60; assay: Induction of cell cycle arrest in human HL60 cells assessed as accumulation at subG1 phase at 1 uM after 48 hrs by propidium iodide staining based flow cytometry (reference value: 3.7 +/- 0.1%); type: functional
# [25] = test system: U-937; assay: Induction of cell cycle arrest in human U937 cells assessed as accumulation at S phase at 1 uM after 12 hrs by propidium iodide staining based flow cytometry (reference value: 20.5 +/- 0.8%); type: functional
# [26] = test system: U-937; assay: Induction of cell cycle arrest in human U937 cells assessed as accumulation at subG1 phase at 1 uM after 12 hrs by propidium iodide staining based flow cytometry (reference value: 4.6 +/- 0.9%); type: functional
# [27] = test system: HL-60; assay: Induction of cell cycle arrest in human HL60 cells assessed as accumulation at G1 phase at 3 uM after 12 hrs by propidium iodide staining based flow cytometry (reference value: 57.2 +/- 0.9%); type: functional
# [28] = test system: U-937; assay: Induction of cell cycle arrest in human U937 cells assessed as accumulation at G1 phase at 3 uM after 12 hrs by propidium iodide staining based flow cytometry (reference value: 45.8 +/- 0.8%); type: functional
# [29] = test system: HL-60; assay: Induction of apoptosis in human HL60 cells assessed as pro-caspase-8 processing at 3 and 10 uM after 6 to 24 hrs by immunoblotting method; type: functional, cell-based; how it was run: as §4
# [30] = test system: MOLT-3; assay: Induction of apoptosis in human MOLT3 cells assessed as pro-caspase-7 cleavage by Western blotting method; type: functional, cell-based; how it was run: as §3
smiles,measurement,setting,value
O=c1c(O)c(-c2ccc(Br)cc2)oc2ccccc12,Activity,[1],37.3%
same,Activity,[2],24.7%
same,Activity,[3],19.6%
same,Activity,[4],Active
same,Activity,[5],21.8%
same,Activity,[6],Active
same,Activity,[7],47.6%
same,Activity,[8],19.6%
same,Activity,[9],15.6%
same,Activity,[10],Active
same,Activity,[11],Active
same,Activity,[12],Active
same,Activity,[13],23.7%
same,Activity,[14],Active
same,Activity,[15],Active
same,Activity,[16],Active
same,Activity,[17],14.3%
same,Activity,[18],Active
same,Activity,[19],47.4%
same,Activity,[20],Active
same,Activity,[21],Active
same,Activity,[22],20.7%
same,Activity,[23],Active
same,Activity,[24],3.4%
same,Activity,[25],21.5%
same,Activity,[26],3.3%
same,Activity,[27],56.7%
same,Activity,[28],46.6%
same,Activity,[29],Active
same,Activity,[30],Active

# Reference: ChEMBL document CHEMBL3352730, “Synthesis and effects on cell viability of flavonols and 3-methyl ether derivatives on human leukemia cells” (Eur J Med Chem, 2014)
